Reference: ChEMBL document CHEMBL1649510, “Nonsense and missense mutations in FCY2 and FCY1 genes are responsible for flucytosine resistance and flucytosine-fluconazole cross-resistance in clinical isolates of Candida lusitaniae” (2009)
Converted amounts (≈) assume the structure as drawn.

Tests used:
Assay type in all cases: functional
Clavispora lusitaniae [1] = assay: Antifungal activity against Candida lusitaniae CL38-5 expressing URA3 gene by microdilution method
Summary of the method: (§1)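 CLSI broth microdilution using twofold dilutions in RPMI 1640 with about 10³ cells/ml, incubated 48 h at 35°C. Final ranges were 0.5–256 μg/ml flucytosine and 0.25–128 μg/ml fluconazole. Cross-resistance was tested with a flucytosine gradient at constant fluconazole (8 or 16 μg/ml). MIC was read by automated plate reader as the lowest concentration giving 50% growth inhibition versus the drug-free control.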

Clavispora lusitaniae [2] = assay: Antifungal activity against fcy1-deficient Candida lusitaniae by microdilution method; summary of the method: as §1
Clavispora lusitaniae [3] = assay: Antifungal activity against Candida lusitaniae CL31 by microdilution method; summary of the method: as §1
Clavispora lusitaniae [4] = assay: Antifungal activity against REPF URA3 fcy1-deficient Candida lusitaniae by microdilution method; summary of the method: as §1
Clavispora lusitaniae [5] = assay: Antifungal activity against Candida lusitaniae CL42 by microdilution method; summary of the method: as §1
Clavispora lusitaniae [6] = assay: Antifungal activity against Candida lusitaniae CL38-5 expressing FCY2 gene by microdilution method; summary of the method: as §1
Clavispora lusitaniae [7] = assay: Antifungal activity against Candida lusitaniae 6936 by microdilution method; summary of the method: as §1
Clavispora lusitaniae [8] = assay: Antifungal activity against Candida lusitaniae CL48 by microdilution method; summary of the method: as §1
Clavispora lusitaniae [9] = assay: Antifungal activity against Candida lusitaniae CL38 by microdilution method; summary of the method: as §1
Clavispora lusitaniae [10] = assay: Antifungal activity against fcy1(1-26)-deficient Candida lusitaniae by microdilution method; summary of the method: as §1
Clavispora lusitaniae [11] = assay: Antifungal activity against Candida lusitaniae CL32 by microdilution method; summary of the method: as §1
Clavispora lusitaniae [12] = assay: Antifungal activity against Candida lusitaniae CL119 by microdilution method; summary of the method: as §1
Clavispora lusitaniae [13] = assay: Antifungal activity against Candida lusitaniae CL216 by microdilution method; summary of the method: as §1
Clavispora lusitaniae [14] = assay: Antifungal activity against Candida lusitaniae CL26 by microdilution method; summary of the method: as §1
Clavispora lusitaniae [15] = assay: Antifungal activity against Candida lusitaniae CL38-5 expressing FCY21 gene by microdilution method; summary of the method: as §1
Clavispora lusitaniae [16] = assay: Antifungal activity against Candida lusitaniae CL174 by microdilution method; summary of the method: as §1
Clavispora lusitaniae [17] = assay: Antifungal activity against Candida lusitaniae 42720 by microdilution method; summary of the method: as §1
Clavispora lusitaniae [18] = assay: Antifungal activity against fcy1(1-119)-deficient Candida lusitaniae by microdilution method; summary of the method: as §1
Clavispora lusitaniae [19] = assay: Antifungal activity against Candida lusitaniae CL29 by microdilution method; summary of the method: as §1
Clavispora lusitaniae [20] = assay: Antifungal activity against Candida lusitaniae CL128 by microdilution method; summary of the method: as §1

Structure (SMILES) | MIC (Clavispora lusitaniae [1]) [µg/mL] | MIC (Clavispora lusitaniae [2]) [µg/mL] | MIC (Clavispora lusitaniae [3]) [µg/mL] | MIC (Clavispora lusitaniae [4]) [µg/mL] | MIC (Clavispora lusitaniae [5]) [µg/mL] | MIC (Clavispora lusitaniae [6]) [µg/mL] | MIC (Clavispora lusitaniae [7]) [µg/mL] | MIC (Clavispora lusitaniae [8]) [µg/mL] | MIC (Clavispora lusitaniae [9]) [µg/mL] | MIC (Clavispora lusitaniae [10]) [µg/mL] | MIC (Clavispora lusitaniae [11]) [µg/mL] | MIC (Clavispora lusitaniae [12]) [µg/mL] | MIC (Clavispora lusitaniae [13]) [µg/mL] | MIC (Clavispora lusitaniae [14]) [µg/mL] | MIC (Clavispora lusitaniae [15]) [µg/mL] | MIC (Clavispora lusitaniae [16]) [µg/mL] | MIC (Clavispora lusitaniae [17]) [µg/mL] | MIC (Clavispora lusitaniae [18]) [µg/mL] | MIC (Clavispora lusitaniae [19]) [µg/mL] | MIC (Clavispora lusitaniae [20]) [µg/mL]
OC(Cn1cncn1)(Cn1cncn1)c1ccc(F)cc1F [FLUCONAZOLE] | 2 (≈ 6.53 µM) | 2 (≈ 6.53 µM) | 2 (≈ 6.53 µM) | 2 (≈ 6.53 µM) | 4 (≈ 13.1 µM) | 2 (≈ 6.53 µM) | 2 (≈ 6.53 µM) | 2 (≈ 6.53 µM) | 2 (≈ 6.53 µM) | 2 (≈ 6.53 µM) | ≤ 0.25 | 1 (≈ 3.27 µM) | 1 (≈ 3.27 µM) | ≤ 0.25 | 2 (≈ 6.53 µM) | 1 (≈ 3.27 µM) | 2 (≈ 6.53 µM) | 2 (≈ 6.53 µM) | 2 (≈ 6.53 µM) | 1 (≈ 3.27 µM)
Nc1nc(=O)[nH]cc1F [FLUCYTOSINE] | 32 (≈ 248 µM) | 128 (≈ 992 µM) | 32 (≈ 248 µM) | ≤ 0.5 | 64 (≈ 496 µM) | ≤ 0.5 | ≤ 0.5 | 32 (≈ 248 µM) | 32 (≈ 248 µM) | 128 (≈ 992 µM) | 128 (≈ 992 µM) | 32 (≈ 248 µM) | 32 (≈ 248 µM) | 64 (≈ 496 µM) | 32 (≈ 248 µM) | 64 (≈ 496 µM) | ≤ 0.5 | 128 (≈ 992 µM) | 128 (≈ 992 µM) | 32 (≈ 248 µM)
